The subject of data set [1] is Staphylococcus aureus. The experiment in a line: Antimicrobial activity against methicillin-resistant Staphylococcus aureus USA100 assessed as reduction in bacterial growth incubated for 18 to 20 hrs at 37 degC by broth microdilution method. The data set is classed as functional. In short, it runs like this:
(§1)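 Modified CLSI broth microdilution. Bacterial suspension of about 1 × 10^5 CFU/mL in tryptic soy broth. Each agent was added in triplicate to the first row and serially diluted down the plate. Plates were incubated at 37 °C for 18-20 h. MIC was read as the lowest concentration with no visible growth.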
Background: In broth dilution the organism is exposed to a series of concentrations in liquid medium.

The subject of data set [2] is Staphylococcus aureus. The data set is described as follows: Antimicrobial activity against vancomycin-intermediate-resistant Staphylococcus aureus NRS1 assessed as reduction in bacterial growth incubated for 18 to 20 hrs at 37 degC by broth microdilution method. The data set is classed as functional. A digest of the protocol:
as §1

Data set [3] has as its system Staphylococcus aureus. The data set is described as follows: Antimicrobial activity against methicillin-resistant Staphylococcus aureus NRS119 assessed as reduction in bacterial growth incubated for 18 to 20 hrs at 37 degC by broth microdilution method. It counts as functional. A digest of the protocol: as §1
In data set [4] the test system is Staphylococcus aureus. The experiment in a line: Antimicrobial activity against methicillin-resistant Staphylococcus aureus USA700 assessed as reduction in bacterial growth incubated for 18 to 20 hrs at 37 degC by broth microdilution method. It counts as functional. A digest of the protocol: as §1
For data set [5], the system named is Staphylococcus aureus. The data set is described as follows: Antimicrobial activity against methicillin-resistant Staphylococcus aureus USA200 assessed as reduction in bacterial growth incubated for 18 to 20 hrs at 37 degC by broth microdilution method. It counts as functional. A digest of the protocol:
as §1

Data set [6] has as its system Staphylococcus aureus. The experiment in a line: Antimicrobial activity against vancomycin-resistant Staphylococcus aureus VRS2 assessed as reduction in bacterial growth incubated for 18 to 20 hrs at 37 degC by broth microdilution method. The data set is classed as functional. A digest of the protocol: as §1
Data set [7] relates to Staphylococcus aureus. The experiment in a line: Antimicrobial activity against methicillin-resistant Staphylococcus aureus USA300 assessed as reduction in bacterial growth incubated for 18 to 20 hrs at 37 degC by broth microdilution method. It counts as functional. A digest of the protocol:
as §1

The test system of data set [8] is J774. The data set is classed as cell-based. As to conditions: mouse, j774, 2 h, 128 µM.
Data set [9] concerns Staphylococcus aureus. The data set is described as follows: Antimicrobial activity against methicillin-resistant Staphylococcus aureus USA500 assessed as reduction in bacterial growth incubated for 18 to 20 hrs at 37 degC by broth microdilution method. The data set is classed as functional. In short, it runs like this: as §1
The subject of data set [10] is Staphylococcus aureus. The experiment in a line: Antimicrobial activity against methicillin-sensitive Staphylococcus aureus NRS72 assessed as reduction in bacterial growth incubated for 18 to 20 hrs at 37 degC by broth microdilution method. The data set is classed as functional. A digest of the protocol: as §1
Data set [11] concerns J774. The data set is described as follows: Cytotoxicity against mouse J774 cells assessed as reduction in cell viability at 64 uM incubated for 2 hrs by MTS assay. The data set is classed as cell-based. The note with it: j774, 2 h. A digest of the protocol: (§2)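 Murine J774 macrophages grown in DMEM with 10% FBS at 37 °C, 5% CO2. Compounds were tested in triplicate at 16, 32, 64 and 128 μM for 2 h, with DMSO-matched vehicle controls. MTS reagent was then added and absorbance read at OD490. Viability is given as percent of DMSO-treated cells (mean of triplicate ± standard deviation), compared by paired t-test (P < 0.05).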

Data set [12] has as its system J774. The data set is described as follows: Cytotoxicity against mouse J774 cells assessed as reduction in cell viability at 32 uM incubated for 2 hrs by MTS assay. It counts as cell-based. As to conditions: j774, 2 h. A digest of the protocol: as §2
In general terms: Tetrazolium dyes change colour on reduction, which living cells bring about.

≈ marks a conversion by molar mass, not a printed value.

Usually MIC stands for the smallest concentration in the dilution series that meets the test's criterion for growth inhibition.

`[C-]#[N+]c1ccccc1/C=C/c1ccc(F)cc1`: the minimum inhibitory concentration (MIC) in the data set with Staphylococcus aureus [1] came out at 8 µM (≈ 1.79 µg/mL); in the data set with Staphylococcus aureus [2] it was 4 µM (≈ 0.893 µg/mL); in the data set with Staphylococcus aureus [3], 16 µM (≈ 3.57 µg/mL); with Staphylococcus aureus [4] it was 8 µM (≈ 1.79 µg/mL); in the data set on Staphylococcus aureus [5], 2 µM (≈ 0.446 µg/mL); with Staphylococcus aureus [6], 32 µM (≈ 7.14 µg/mL). The MIC in the data set on Staphylococcus aureus [7] was 8 µM (≈ 1.79 µg/mL); with Staphylococcus aureus [9] it was 16 µM (≈ 3.57 µg/mL); with Staphylococcus aureus [10], 4 µM (≈ 0.893 µg/mL). Also, the Activity entry is reported as “Toxic” with J774 [8], “Non-toxic” in the data set with J774 [11] and “Non-toxic” in the data set with J774 [12].
On to `[C-]#[N+]c1ccccc1/C=C/c1ccccc1OC`, for which the MIC in the data set with Staphylococcus aureus [1] was found to be 8 µM (≈ 1.88 µg/mL); with Staphylococcus aureus [2], 4 µM (≈ 0.941 µg/mL); in the data set on Staphylococcus aureus [3], 16 µM (≈ 3.76 µg/mL); in the data set on Staphylococcus aureus [4], 8 µM (≈ 1.88 µg/mL); in the data set on Staphylococcus aureus [5], 8 µM (≈ 1.88 µg/mL); with Staphylococcus aureus [6], 16 µM (≈ 3.76 µg/mL). Moreover, the MIC in the data set with Staphylococcus aureus [7], in the data set on Staphylococcus aureus [9] and in the data set with Staphylococcus aureus [10] was 8 µM (≈ 1.88 µg/mL) in each case. The Activity result with J774 [8] is on record as “Toxic”; with J774 [11], “Non-toxic”; in the data set on J774 [12], “Non-toxic”.
As for `[C-]#[N+]c1ccccc1/C=C/c1ccc(C(F)(F)F)cc1`, the MIC with Staphylococcus aureus [1] was determined as 4 µM (≈ 1.09 µg/mL); in the data set on Staphylococcus aureus [2], 2 µM (≈ 0.547 µg/mL); in the data set on Staphylococcus aureus [3], 16 µM (≈ 4.37 µg/mL); in the data set on Staphylococcus aureus [4], 2 µM (≈ 0.547 µg/mL); in the data set with Staphylococcus aureus [5] it was 2 µM (≈ 0.547 µg/mL); in the data set on Staphylococcus aureus [6], 16 µM (≈ 4.37 µg/mL). The values for the MIC with Staphylococcus aureus [7], with Staphylococcus aureus [9] and with Staphylococcus aureus [10] were 8 µM (≈ 2.19 µg/mL), 16 µM (≈ 4.37 µg/mL) and 4 µM (≈ 1.09 µg/mL), respectively. Also, the Activity entry with J774 [8] was “Toxic”; in the data set with J774 [11], “Non-toxic”; in the data set with J774 [12], “Non-toxic”.
With `[C-]#[N+]c1ccccc1/C=C/c1ccc([N+](=O)[O-])cc1`, the MIC came out at 4 µM (≈ 1 µg/mL) in the data set with Staphylococcus aureus [1]; 4 µM (≈ 1 µg/mL) in the data set on Staphylococcus aureus [2]; 16 µM (≈ 4 µg/mL) with Staphylococcus aureus [3]; 4 µM (≈ 1 µg/mL) in the data set on Staphylococcus aureus [5]; 8 µM (≈ 2 µg/mL) with Staphylococcus aureus [6]; 2 µM (≈ 0.501 µg/mL) with Staphylococcus aureus [10]. For the same molecule, the Activity entry in the data set on J774 [8], in the data set on J774 [11] and with J774 [12] was “Toxic” in each case.
For the molecule `[C-]#[N+]c1ccc(/C=C/c2ccncc2)cc1`, the MIC worked out at 8 µM (≈ 1.65 µg/mL) in the data set with Staphylococcus aureus [1]; 8 µM (≈ 1.65 µg/mL) in the data set on Staphylococcus aureus [2]; 8 µM (≈ 1.65 µg/mL) with Staphylococcus aureus [4]; 8 µM (≈ 1.65 µg/mL) in the data set on Staphylococcus aureus [5]; 4 µM (≈ 0.825 µg/mL) in the data set with Staphylococcus aureus [6]; 2 µM (≈ 0.412 µg/mL) in the data set on Staphylococcus aureus [10]. Also, the Activity entry is listed as “Toxic” in the data set with J774 [8], “Non-toxic” in the data set on J774 [11] and “Non-toxic” with J774 [12].
Consider `[C-]#[N+]c1ccccc1/C=C(\CC)c1cccc(C(F)(F)F)c1`, for which the MIC with Staphylococcus aureus [1] was 4 µM (≈ 1.21 µg/mL); in the data set on Staphylococcus aureus [2], 2 µM (≈ 0.603 µg/mL); with Staphylococcus aureus [4], 2 µM (≈ 0.603 µg/mL); in the data set with Staphylococcus aureus [6] it was 8 µM (≈ 2.41 µg/mL); in the data set on Staphylococcus aureus [7], over 128 µM; in the data set on Staphylococcus aureus [10], 4 µM (≈ 1.21 µg/mL). Moreover, the Activity result in the data set with J774 [8] is “Toxic”; in the data set with J774 [11], “Toxic”; in the data set on J774 [12], “Non-toxic”.
Consider `[C-]#[N+]c1ccccc1/C=C/c1cccc(C(F)(F)F)c1`, for which the MIC in the data set with Staphylococcus aureus [1] was determined as 4 µM (≈ 1.09 µg/mL); with Staphylococcus aureus [2], 2 µM (≈ 0.547 µg/mL); with Staphylococcus aureus [4], 4 µM (≈ 1.09 µg/mL); in the data set on Staphylococcus aureus [5], 4 µM (≈ 1.09 µg/mL); in the data set on Staphylococcus aureus [6], 8 µM (≈ 2.19 µg/mL); with Staphylococcus aureus [10], 2 µM (≈ 0.547 µg/mL). Also, the Activity result is “Toxic” with J774 [8], “Non-toxic” in the data set on J774 [11] and “Non-toxic” in the data set with J774 [12].
As to `[C-]#[N+]c1ccccc1/C=C/c1ccccc1C(F)(F)F`, the MIC was 16 µM (≈ 4.37 µg/mL) in the data set on Staphylococcus aureus [1]; 8 µM (≈ 2.19 µg/mL) with Staphylococcus aureus [2]; over 128 µM with Staphylococcus aureus [3]; 16 µM (≈ 4.37 µg/mL) in the data set on Staphylococcus aureus [4]; 16 µM (≈ 4.37 µg/mL) in the data set on Staphylococcus aureus [5]; 32 µM (≈ 8.74 µg/mL) in the data set with Staphylococcus aureus [6]. Moreover, the MIC with Staphylococcus aureus [7] worked out at 32 µM (≈ 8.74 µg/mL); in the data set on Staphylococcus aureus [9], 16 µM (≈ 4.37 µg/mL); in the data set with Staphylococcus aureus [10], 8 µM (≈ 2.19 µg/mL). Besides, the Activity entry is on record as “Toxic” in the data set on J774 [8], “Non-toxic” in the data set with J774 [11] and “Non-toxic” in the data set on J774 [12].

The record behind these values is ChEMBL document CHEMBL3611989, “Discovery and characterization of aryl isonitriles as a new class of compounds versus methicillin- and vancomycin-resistant Staphylococcus aureus” (Eur J Med Chem, 2015).
